Our source for the IC50, Ki and Activity values is ChEMBL document CHEMBL1136312, “Nortropinyl-arylsulfonylureas as novel, reversible inhibitors of human steroid sulfatase” (Bioorg Med Chem Lett, 2003).

The target of assay [1] is T1, Steryl-sulfatase (Homo sapiens, UniProt P08842).
T1 sequence (P08842 whole entry): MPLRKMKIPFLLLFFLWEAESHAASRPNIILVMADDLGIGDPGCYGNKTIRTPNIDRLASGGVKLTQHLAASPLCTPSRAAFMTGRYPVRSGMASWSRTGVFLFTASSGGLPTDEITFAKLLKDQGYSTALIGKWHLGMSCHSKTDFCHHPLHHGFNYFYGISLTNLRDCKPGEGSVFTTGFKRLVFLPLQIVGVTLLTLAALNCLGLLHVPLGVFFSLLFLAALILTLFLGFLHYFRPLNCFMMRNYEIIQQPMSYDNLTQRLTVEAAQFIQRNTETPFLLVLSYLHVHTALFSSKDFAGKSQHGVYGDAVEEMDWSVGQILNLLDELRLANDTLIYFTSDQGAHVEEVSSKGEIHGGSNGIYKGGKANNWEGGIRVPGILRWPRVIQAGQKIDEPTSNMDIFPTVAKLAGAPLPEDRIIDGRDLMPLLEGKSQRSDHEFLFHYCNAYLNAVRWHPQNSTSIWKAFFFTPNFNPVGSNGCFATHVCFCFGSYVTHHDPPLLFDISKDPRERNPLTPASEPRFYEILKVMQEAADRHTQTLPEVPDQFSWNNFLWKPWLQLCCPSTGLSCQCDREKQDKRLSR
Put plainly: Inhibitory activity against purified human Steroid sulfatase. The procedure, abridged:
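Homogeneous human STS, purified from recombinant CHO cells, cleaves 4-methylumbelliferyl sulfate (4-MUS). The reaction is followed in a discontinuous fluorimetric assay with and without inhibitor, using a 1 h incubation in the standard format. The IC50 is taken from the inhibition data.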

Assay [2] deals with T1, Steryl-sulfatase. Put plainly: Inhibitory activity against Steroid sulfatase expressed in CHO cells. The assay is classed as cell-based. The procedure, abridged:
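Intact CHO cells over-expressing recombinant human STS are given 4-MUS as substrate, using the assay variant for reversible inhibitors. STS activity is measured in the presence of inhibitor, and the IC50 is derived.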

The target of assay [3] is T1, Steryl-sulfatase. Put plainly: Inhibitory constant against purified human Steroid sulfatase. In short, it runs like this: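 Kinetic study with purified recombinant human STS and 4-MUS substrate in the discontinuous fluorimetric assay. Substrate turnover rates are measured at various inhibitor concentrations and replotted as Hanes diagrams. Kapp/Vapp ratios are plotted against inhibitor concentration, and Ki is read from the abscissa intercept. Pre-incubation and dextran-activated charcoal treatment were used to test reversibility.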

A further assay deals with MCF7. Put plainly: Growth stimulation of estrogen receptor positive MCF-7 human breast cancer cells with compound up to 10 uM; not estrogenic. The assay is classed as functional, cell-based.

SMILES strings stand for the structures.

With `O=C(Cc1ccccc1)O[C@H]1C[C@H]2CC[C@@H](C1)N2C(=O)CS(=O)(=O)c1ccc(Cl)cc1`, the figures for the IC50 against Steryl-sulfatase [1] and against Steryl-sulfatase [2] were 6.2 µM and 4.32 µM, respectively.
On to `Cc1ccc(S(=O)(=O)NC(=O)N2[C@@H]3CC[C@H]2C[C@@H](OC(=O)Cc2ccccc2)C3)cc1`, for which the results for the IC50 against Steryl-sulfatase [1] and against Steryl-sulfatase [2] were 16.6 µM and 37.1 µM, respectively.
In the case of `O=C(Cc1ccccc1)O[C@H]1C[C@H]2CC[C@@H](C1)N2C(=O)NS(=O)(=O)c1ccccc1`, the IC50 on Steryl-sulfatase [1] was above 100 µM; against Steryl-sulfatase [2], above 30 µM.
On to `O=C(Cc1ccccc1)O[C@H]1C[C@H]2CC[C@@H](C1)N2C(=O)NS(=O)(=O)c1ccc(Cl)cc1`, for which the Ki on Steryl-sulfatase [3] was found to be 2.4 µM. Moreover, at Steryl-sulfatase [2], it took 6.72 µM to reach half-maximal inhibition (IC50).
The like results for `O=C(Cc1ccccc1)O[C@H]1C[C@H]2CC[C@@H](C1)N2C(=O)NS(=O)(=O)c1ccc(C(F)(F)F)cc1` were, in that order, 0.53 µM and 7.47 µM.
The like results for `O=C(Cc1ccccc1)O[C@H]1C[C@H]2CC[C@@H](C1)N2C(=O)NC(=O)c1ccc(Cl)cc1` were, in that order, 5.8 µM and 10.4 µM.
As to `O=C(Cc1ccccc1)OC1CCN(C(=O)NS(=O)(=O)c2ccc(Cl)cc2)CC1`, the figures for the IC50 on Steryl-sulfatase [1] and at Steryl-sulfatase [2] were above 100 µM and above 30 µM, respectively.
Take `O=C(NN1[C@@H]2CC[C@H]1C[C@@H](OC(=O)Cc1ccccc1)C2)NS(=O)(=O)c1ccc(Cl)cc1`: the Activity entry in the assay on MCF7 was “not estrogenic”. This molecule registered a Ki at Steryl-sulfatase [3] of 0.89 µM. The same molecule registered a 50% inhibitory concentration (IC50) against Steryl-sulfatase [2] of 3.84 µM.
For the molecule `O=C(Cc1ccccc1)O[C@H]1C[C@H]2CC[C@@H](C1)N2C(=O)NS(=O)(=O)c1ccc(F)cc1`, the IC50 at Steryl-sulfatase [1] was 50 µM; against Steryl-sulfatase [2], 39.2 µM.
As to `N#CC1(OC(=O)Cc2ccccc2)CCN(C(=O)NS(=O)(=O)c2ccc(Cl)cc2)CC1`, the results for the IC50 against Steryl-sulfatase [1] and against Steryl-sulfatase [2] were 13 µM and 24.5 µM, respectively.
In turn, `C[C@]12CC[C@@H]3c4ccc(OS(N)(=O)=O)cc4CC[C@H]3[C@@H]1CCC2=O` [EMATE] displayed a Ki at Steryl-sulfatase [3] of 0.67 µM. This molecule showed an IC50 at Steryl-sulfatase [2] of 0.03 µM.
On to `O=C(Cc1ccccc1)O[C@H]1C[C@H]2CC[C@@H](C1)N2C(=O)NS(=O)(=O)c1cc(C(F)(F)F)cc(C(F)(F)F)c1`, for which the Ki at Steryl-sulfatase [3] was found to be 0.076 µM. Moreover, the values for the IC50 at Steryl-sulfatase [1] and on Steryl-sulfatase [2] were 0.084 µM and 1.89 µM, respectively.
The molecule `O=C(Cc1ccccc1)O[C@H]1C[C@H]2CC[C@@H](C1)N2C(=O)NS(=O)(=O)c1ccc(Br)cc1` yielded a Ki at Steryl-sulfatase [3] of 1.85 µM. In addition, on Steryl-sulfatase [2], the IC50 was 6.15 µM.
